Results published in ChEMBL document CHEMBL1208695, “Propenylamide and propenylsulfonamide cephalosporins as a novel class of anti-MRSA beta-lactams” (Bioorg Med Chem Lett, 2010).
Converted amounts (≈) assume the structure as drawn.

Experiments:
[1] = tested on: Staphylococcus aureus; test: Antibacterial activity against Staphylococcus aureus ATCC 25923; type: functional
[2] = tested on: Staphylococcus aureus; test: Antibacterial activity against Staphylococcus aureus 887 expressing beta-lactamase; type: functional
[3] = tested on: Staphylococcus aureus; test: Antibacterial activity against beta-lactamase deficient Staphylococcus aureus COL; type: functional
[4] = tested on: Staphylococcus aureus; test: Antibacterial activity against Staphylococcus aureus COL expressing beta-lactamase; type: functional
[5] = tested on: Streptococcus pneumoniae; test: Antibacterial activity against Streptococcus pneumoniae R6; type: functional
[6] = tested on: Escherichia coli; test: Antibacterial activity against Escherichia coli UB1005; type: functional
[7] = Inhibition of Staphylococcus epidermidis PBP2
Summary of the method: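 Enzyme: purified recombinant PBP2' from Staphylococcus epidermidis, used as the inhibition target.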

[8] = tested on: Staphylococcus aureus; test: Antibacterial activity against Staphylococcus aureus COL expressing beta-lactamase in presence of Sulbactam; type: functional

Compound | MIC [1] [µg/mL] | MIC [2] [µg/mL] | MIC [3] [µg/mL] | MIC [4] [µg/mL] | MIC [5] [µg/mL] | MIC [6] [µg/mL] | IC50 [7] [µM] | MIC [8] [µg/mL]
O=C(CSc1ccc2ccccc2c1)N[C@@H]1C(=O)N2C(C(=O)O)=C(/C=C/CNC(=O)c3cccnc3)CS[C@H]12 | 0.13 (≈ 0.232 µM) | 1 (≈ 1.78 µM) | 4 (≈ 7.13 µM) | > 32 | ≤ 0.06 | > 32 | 31 | 1
O=C(CSc1ccc2ccccc2c1)N[C@@H]1C(=O)N2C(C(=O)O)=C(/C=C/CNC(=O)C3CC3)CS[C@H]12 | ≤ 0.06 | 0.5 (≈ 0.955 µM) | 1 (≈ 1.91 µM) | 16 (≈ 30.6 µM) | ≤ 0.06 | > 32 |  | 
O=C(CSc1ccc2ccccc2c1)N[C@@H]1C(=O)N2C(C(=O)O)=C(/C=C/CNS(=O)(=O)c3ccccc3)CS[C@H]12 | ≤ 0.06 | 2 (≈ 3.36 µM) | 1 (≈ 1.68 µM) | 32 (≈ 53.7 µM) | ≤ 0.06 | > 32 | 20 | 
CCS(=O)(=O)NC/C=C/C1=C(C(=O)O)N2C(=O)[C@@H](NC(=O)CSc3ccc4ccccc4c3)[C@H]2SC1 | ≤ 0.06 | 2 (≈ 3.65 µM) | 8 (≈ 14.6 µM) | > 32 | ≤ 0.06 | > 32 | 22 | 
O=C(CSc1ccc2ccccc2c1)N[C@@H]1C(=O)N2C(C(=O)O)=C(/C=C/CNS(=O)(=O)c3csc(Cl)c3)CS[C@H]12 | ≤ 0.06 | 0.5 (≈ 0.786 µM) | 1 (≈ 1.57 µM) | 16 (≈ 25.1 µM) | ≤ 0.06 | > 32 | 2 | 1
O=C(Cc1ccccc1)N[C@@H]1C(=O)N2C(C(=O)O)=C(/C=C/CNS(=O)(=O)c3csc(Cl)c3)CS[C@H]12 | 0.13 (≈ 0.235 µM) | 2 (≈ 3.61 µM) | 32 (≈ 57.8 µM) | > 32 | ≤ 0.06 | > 32 |  | 
CO/N=C(\C(=O)N[C@@H]1C(=O)N2C(C(=O)O)=C(/C=C/CNC(=O)C3CCCN3C)CS[C@H]12)c1csc(N)n1 (stereo partly specified) | 2 (≈ 3.64 µM) | 8 (≈ 14.6 µM) | > 32 | > 32 | ≤ 0.06 | 1 (≈ 1.82 µM) | > 500 | 
Nc1nc(/C(=N/O)C(=O)N[C@@H]2C(=O)N3C(C(=O)O)=C(/C=C/CNS(=O)(=O)c4ccccc4)CS[C@H]23)c(Cl)s1 | 0.5 (≈ 0.835 µM) | 1 (≈ 1.67 µM) | 8 (≈ 13.4 µM) | 16 (≈ 26.7 µM) | 0.25 (≈ 0.417 µM) | > 32 | 6 | 
Nc1nc(/C(=N/O)C(=O)N[C@@H]2C(=O)N3C(C(=O)O)=C(/C=C/CNS(=O)(=O)c4cccnc4)CS[C@H]23)c(Cl)s1 | 2 (≈ 3.33 µM) | 4 (≈ 6.67 µM) | 16 (≈ 26.7 µM) | 32 (≈ 53.3 µM) | ≤ 0.06 | 16 (≈ 26.7 µM) | 12 | 
CN1CCCC1C(=O)NC/C=C/C1=C(C(=O)O)N2C(=O)[C@@H](NC(=O)CSc3ccc4ccccc4c3)[C@H]2SC1 (stereo partly specified) | 0.13 (≈ 0.229 µM) | 1 (≈ 1.76 µM) | 4 (≈ 7.06 µM) | > 32 | 0.13 (≈ 0.229 µM) | > 32 |  | 1
CC1(C)S[C@@H]2[C@H](NC(=O)[C@H](N)c3ccc(O)cc3)C(=O)N2[C@H]1C(=O)O [AMOXICILLIN] | 0.25 (≈ 0.684 µM) | 32 (≈ 87.6 µM) | 32 (≈ 87.6 µM) | > 32 | ≤ 0.06 | 8 (≈ 21.9 µM) |  | 
CC(=O)OCC1=C(C(=O)O)N2C(=O)[C@@H](NC(=O)Cc3cccs3)[C@H]2SC1 [CEPHALOTHIN] | 0.25 (≈ 0.631 µM) | 0.5 (≈ 1.26 µM) | > 32 | > 32 | 0.125 (≈ 0.315 µM) | 8 (≈ 20.2 µM) |  | 

Next, values leading:

MIC [1] [µg/mL] | MIC [2] [µg/mL] | MIC [3] [µg/mL] | MIC [4] [µg/mL] | MIC [5] [µg/mL] | MIC [6] [µg/mL] | IC50 [7] [µM] | MIC [8] [µg/mL] | Compound
≤ 0.06 | 1 (≈ 1.85 µM) | 4 (≈ 7.4 µM) | 32 (≈ 59.2 µM) | ≤ 0.06 | > 32 | 50 | 4 | CN(C)CC(=O)NC/C=C/C1=C(C(=O)O)N2C(=O)[C@@H](NC(=O)CSc3ccc4ccccc4c3)[C@H]2SC1
0.25 (≈ 0.516 µM) | 8 (≈ 16.5 µM) | > 32 | > 32 | ≤ 0.06 | > 32 |  |  | CN1CCCC1C(=O)NC/C=C/C1=C(C(=O)O)N2C(=O)[C@@H](NC(=O)Cc3ccccc3)[C@H]2SC1 (stereo partly specified)
≤ 0.06 |  | > 32 | > 32 | ≤ 0.06 | > 32 |  |  | O=C(Cc1ccccc1)N[C@@H]1C(=O)N2C(C(=O)O)=C(/C=C/CNC(=O)c3cccnc3)CS[C@H]12
0.5 (≈ 0.974 µM) | 16 (≈ 31.2 µM) | > 32 | > 32 | 0.13 (≈ 0.253 µM) | > 32 |  |  | O=C(Cc1ccccc1)N[C@@H]1C(=O)N2C(C(=O)O)=C(/C=C/CNS(=O)(=O)c3ccccc3)CS[C@H]12
4 (≈ 7.36 µM) | 8 (≈ 14.7 µM) | > 32 | > 32 | ≤ 0.06 | 0.25 (≈ 0.46 µM) | > 500 |  | CO/N=C(\C(=O)N[C@@H]1C(=O)N2C(C(=O)O)=C(/C=C/CNC(=O)c3cccnc3)CS[C@H]12)c1csc(N)n1
1 (≈ 1.73 µM) | 2 (≈ 3.45 µM) | > 32 | > 32 | ≤ 0.06 | 1 (≈ 1.73 µM) | 235 |  | CO/N=C(\C(=O)N[C@@H]1C(=O)N2C(C(=O)O)=C(/C=C/CNS(=O)(=O)c3cccnc3)CS[C@H]12)c1csc(N)n1
